# Measured values taken from ChEMBL document CHEMBL4190374, “Structure-Function Evaluation of Imidazopyridine Derivatives Selective for δ-Subunit-Containing γ-Aminobutyric Acid Type A (GABAA) Receptors” (J Med Chem, 2018).
# What was measured:
# [1] = organism: Rattus norvegicus; assay: Selectivity ratio of IC50 for rat GABA-A receptor alpha4beta3gamma2 expressed in HEK293 cells to IC50 for rat GABA-A receptor alpha4beta3delta expressed in HEK293 cells; assay type: cell-based
# [2] = molecular target: T1, Gamma-aminobutyric acid receptor subunit alpha-6/beta-3 (Rattus norvegicus) (UniProt P30191+P63079); assay: Modulation of rat […] GABA-A receptor alpha6beta3 expressed in HEK293 cells up to 10 uM in presence of GABA by patch-clamp assay relative to control; assay type: cell-based
# Summary of the method: (§1)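 Rat GABA-A subunits were transiently co-transfected with eGFP into HEK293 cells on coverslips. Fluorescent cells were recorded by whole-cell patch clamp 48 h later; bath pH 7.4, KCl/KOH pipette pH 7.2. Compound was applied at increasing concentrations up to 10 µM with the receptor-specific GABA EC20. Peak currents were fitted logistically for EC50, Hill and % modulation, as mean ± S.E.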
# [3] = molecular target: Gamma-aminobutyric acid receptor subunit alpha-4/beta-3/delta (Rattus norvegicus, UniProt P18506+P28471+P63079); assay: Displacement of [3H]EBOB from rat GABA-A receptor alpha4beta3delta expressed in HEK293 cell membranes after 90 mins by liquid scintillation counting analysis
# Gamma-aminobutyric acid receptor subunit alpha-4/beta-3/delta, sequence (P18506 whole entry): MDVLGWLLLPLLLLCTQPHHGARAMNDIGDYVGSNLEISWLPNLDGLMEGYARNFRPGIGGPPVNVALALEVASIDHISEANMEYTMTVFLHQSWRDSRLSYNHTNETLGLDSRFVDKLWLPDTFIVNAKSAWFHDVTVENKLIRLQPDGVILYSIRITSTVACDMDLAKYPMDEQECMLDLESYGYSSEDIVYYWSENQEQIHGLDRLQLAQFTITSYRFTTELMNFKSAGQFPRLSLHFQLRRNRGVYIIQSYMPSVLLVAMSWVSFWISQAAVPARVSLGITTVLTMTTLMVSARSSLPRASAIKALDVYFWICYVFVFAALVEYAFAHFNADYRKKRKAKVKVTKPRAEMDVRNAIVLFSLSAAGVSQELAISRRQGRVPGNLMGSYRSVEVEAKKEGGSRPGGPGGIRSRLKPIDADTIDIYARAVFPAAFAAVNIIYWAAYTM
# Gamma-aminobutyric acid receptor subunit alpha-4/beta-3/delta, sequence (P28471 whole entry): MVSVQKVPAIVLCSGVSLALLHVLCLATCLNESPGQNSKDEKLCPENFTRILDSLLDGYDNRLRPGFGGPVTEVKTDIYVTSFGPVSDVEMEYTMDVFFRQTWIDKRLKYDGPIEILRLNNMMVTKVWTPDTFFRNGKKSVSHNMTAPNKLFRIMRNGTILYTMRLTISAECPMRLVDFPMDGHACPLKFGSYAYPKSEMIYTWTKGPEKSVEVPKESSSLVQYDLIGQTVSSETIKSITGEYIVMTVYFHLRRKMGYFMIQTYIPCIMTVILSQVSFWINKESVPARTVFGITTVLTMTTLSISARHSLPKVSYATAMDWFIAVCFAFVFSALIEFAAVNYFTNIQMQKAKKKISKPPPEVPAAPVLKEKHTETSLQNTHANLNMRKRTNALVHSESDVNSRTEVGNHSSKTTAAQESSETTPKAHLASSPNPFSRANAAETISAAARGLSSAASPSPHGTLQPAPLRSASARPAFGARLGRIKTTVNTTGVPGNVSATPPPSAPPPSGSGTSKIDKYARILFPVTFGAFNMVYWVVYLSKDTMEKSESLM
# Gamma-aminobutyric acid receptor subunit alpha-4/beta-3/delta, sequence (P63079 whole entry): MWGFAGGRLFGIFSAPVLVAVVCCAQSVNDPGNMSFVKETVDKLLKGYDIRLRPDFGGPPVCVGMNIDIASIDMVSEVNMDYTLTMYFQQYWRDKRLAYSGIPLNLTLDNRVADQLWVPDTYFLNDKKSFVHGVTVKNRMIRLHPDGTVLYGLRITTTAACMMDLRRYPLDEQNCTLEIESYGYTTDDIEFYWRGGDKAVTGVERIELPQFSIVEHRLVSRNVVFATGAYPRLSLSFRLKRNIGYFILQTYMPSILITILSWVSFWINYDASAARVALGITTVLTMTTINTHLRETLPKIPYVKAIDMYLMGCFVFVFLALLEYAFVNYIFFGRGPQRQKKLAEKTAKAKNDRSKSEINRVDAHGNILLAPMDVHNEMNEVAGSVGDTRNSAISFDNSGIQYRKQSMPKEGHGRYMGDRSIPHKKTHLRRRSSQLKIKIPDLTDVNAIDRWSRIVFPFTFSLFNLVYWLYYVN
# Summary of the method: (§2)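 Crude membranes from HEK 293 cells transiently Ca-phosphate-transfected with rat subunit cDNAs, harvested at 48 h. Membranes (150-200 µg protein) incubated with 3 nM [3H]EBOB in 50 mM Tris/citrate pH 7.3 plus 0.2 M NaCl. Compound up to 10 µM, final DMSO 0.1%, no GABA, 90 min at 21 °C. Bound radioligand collected by GF/C filtration and counted by scintillation.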
# [4] = molecular target: T1, Gamma-aminobutyric acid receptor subunit alpha-6/beta-3 (Rattus norvegicus); assay: Agonist activity at rat […] GABA-A receptor alpha6beta3 expressed in HEK293 cells assessed as ratio of I0 to GABA Imax at 10 uM in absence of GABA by patch-clamp assay; assay type: cell-based
# Summary of the method: (§3)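 Whole-cell patch clamp on single fluorescent HEK 293 cells 48 h after transient co-transfection with rat subunit cDNAs plus eGFP. Extracellular solution 135 mM NaCl, 5.3 mM KCl, 2 mM CaCl2, 2 mM MgSO4, 10 mM HEPES pH 7.4, perfused 3 mL/min. Compound at 10 µM without GABA. Current expressed relative to 1 mM GABA at the same receptor (I0/Imax GABA), mean ± S.D. of n experiments.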
# [5] = organism: Rattus norvegicus; assay: Selectivity ratio of IC50 for rat GABA-A receptor alpha6beta2gamma2 expressed in HEK293 cells to IC50 for rat GABA-A receptor alpha6beta2delta expressed in HEK293 cells; assay type: cell-based
# [6] = molecular target: Gamma-aminobutyric acid receptor subunit alpha-4/beta-3/delta (Rattus norvegicus) (UniProt P18506+P28471+P63079); assay: Modulation of rat […] GABA-A receptor alpha4beta3delta expressed in HEK293 cells up to 10 uM in presence of GABA by patch-clamp assay relative to control; assay type: cell-based; summary of the method: as §1
# [7] = molecular target: T2, Gamma-aminobutyric acid receptor subunit alpha-6/beta-3/gamma-2 (Rattus norvegicus, UniProt P18508+P30191+P63079); assay: (§4) Displacement of [3H]EBOB from rat GABA-A receptor alpha6beta3gamma2 expressed in HEK293 cell membranes after 90 mins in presence of GABA by liquid scintillation counting analysis
# T2 sequence (P18508 whole entry): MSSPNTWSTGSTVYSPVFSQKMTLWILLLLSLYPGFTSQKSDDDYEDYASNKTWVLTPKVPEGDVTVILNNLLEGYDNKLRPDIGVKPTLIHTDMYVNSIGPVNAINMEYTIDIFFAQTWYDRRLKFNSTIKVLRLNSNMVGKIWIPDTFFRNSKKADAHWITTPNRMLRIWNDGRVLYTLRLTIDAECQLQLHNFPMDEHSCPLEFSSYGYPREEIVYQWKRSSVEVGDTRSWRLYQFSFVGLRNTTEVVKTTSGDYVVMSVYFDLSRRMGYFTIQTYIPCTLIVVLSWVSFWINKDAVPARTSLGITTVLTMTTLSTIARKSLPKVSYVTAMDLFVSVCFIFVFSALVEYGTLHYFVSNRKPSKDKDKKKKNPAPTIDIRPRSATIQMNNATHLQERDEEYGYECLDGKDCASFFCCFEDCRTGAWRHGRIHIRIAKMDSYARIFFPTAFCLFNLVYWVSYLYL
# T2 sequence (P30191 whole entry): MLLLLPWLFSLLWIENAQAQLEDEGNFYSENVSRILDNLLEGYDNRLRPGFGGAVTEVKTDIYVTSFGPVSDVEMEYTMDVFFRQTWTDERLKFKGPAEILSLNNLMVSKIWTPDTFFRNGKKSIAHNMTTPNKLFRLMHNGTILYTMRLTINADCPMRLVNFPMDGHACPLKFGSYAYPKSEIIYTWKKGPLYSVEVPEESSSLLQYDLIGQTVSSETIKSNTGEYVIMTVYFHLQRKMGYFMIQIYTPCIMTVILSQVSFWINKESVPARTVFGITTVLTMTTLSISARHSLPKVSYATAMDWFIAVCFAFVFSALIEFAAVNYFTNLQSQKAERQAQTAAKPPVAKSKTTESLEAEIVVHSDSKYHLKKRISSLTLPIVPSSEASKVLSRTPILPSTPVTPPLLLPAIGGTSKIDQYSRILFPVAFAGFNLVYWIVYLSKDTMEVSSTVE
# T2 sequence (P63079 whole entry): as the sequence (P63079 whole entry) above
# [8] = molecular target: Gamma-aminobutyric acid receptor subunit alpha-6/beta-3/gamma-2 (Rattus norvegicus) (UniProt P18508+P30191+P63079); assay: as §4
# [9] = molecular target: Gamma-aminobutyric acid receptor subunit alpha-1/beta-3 (Rattus norvegicus) (UniProt P62813+P63079); assay: Displacement of [3H]EBOB from rat GABA-A receptor alpha1beta3 expressed in HEK293 cell membranes at 10 uM after 90 mins by liquid scintillation counting analysis relative to control; summary of the method: as §2
# [10] = molecular target: Gamma-aminobutyric acid receptor subunit alpha-1/beta-3/gamma-2 (Rattus norvegicus, UniProt P18508+P62813+P63079); assay: Modulation of rat […] GABA-A receptor alpha1beta3gamma2 expressed in HEK293 cells in presence of GABA by patch-clamp assay; assay type: cell-based; summary of the method: as §1
# Gamma-aminobutyric acid receptor subunit alpha-1/beta-3/gamma-2, sequence (P18508 whole entry): as the sequence (P18508 whole entry) above
# Gamma-aminobutyric acid receptor subunit alpha-1/beta-3/gamma-2, sequence (P62813 whole entry): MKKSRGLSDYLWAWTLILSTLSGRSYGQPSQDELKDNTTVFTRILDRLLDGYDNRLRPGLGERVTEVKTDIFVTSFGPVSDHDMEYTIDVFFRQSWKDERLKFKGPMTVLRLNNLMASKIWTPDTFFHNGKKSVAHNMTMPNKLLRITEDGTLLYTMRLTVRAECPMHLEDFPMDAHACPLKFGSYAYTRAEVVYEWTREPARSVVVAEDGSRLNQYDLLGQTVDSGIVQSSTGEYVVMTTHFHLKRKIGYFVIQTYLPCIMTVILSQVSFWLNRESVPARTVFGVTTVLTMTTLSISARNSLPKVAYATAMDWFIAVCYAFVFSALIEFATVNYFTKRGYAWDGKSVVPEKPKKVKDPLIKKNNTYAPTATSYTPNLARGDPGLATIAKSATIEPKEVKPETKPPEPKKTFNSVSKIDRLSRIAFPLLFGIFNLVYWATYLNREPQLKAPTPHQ
# Gamma-aminobutyric acid receptor subunit alpha-1/beta-3/gamma-2, sequence (P63079 whole entry): as the sequence (P63079 whole entry) above
# [11] = molecular target: Gamma-aminobutyric acid receptor subunit alpha-1/beta-3/delta (Rattus norvegicus) (UniProt P18506+P62813+P63079); assay: Modulation of rat […] GABA-A receptor alpha1beta3delta expressed in HEK293 cells up to 10 uM in presence of GABA by patch-clamp assay relative to control; assay type: cell-based; summary of the method: as §1
# [12] = molecular target: Gamma-aminobutyric acid receptor subunit alpha-4/beta-3/gamma-2 (Rattus norvegicus) (UniProt P18508+P28471+P63079); assay: Agonist activity at rat […] GABA-A receptor alpha4beta3gamma2 expressed in HEK293 cells assessed as ratio of I0 to GABA Imax at 10 uM in absence of GABA by patch-clamp assay; assay type: cell-based; summary of the method: as §3
# [13] = molecular target: Gamma-aminobutyric acid receptor subunit alpha-6/beta-2/delta (Rattus norvegicus) (UniProt P18506+P30191+P63138); assay: Displacement of [3H]EBOB from rat GABA-A receptor alpha6beta2delta expressed in HEK293 cell membranes up to 10 uM after 90 mins by liquid scintillation counting analysis relative to control; summary of the method: as §2
# [14] = molecular target: Gamma-aminobutyric acid receptor subunit alpha-6/beta-3 (Rattus norvegicus, UniProt P30191+P63079); assay: (§5) Displacement of [3H]EBOB from rat GABA-A receptor alpha6beta3 expressed in HEK293 cell membranes after 90 mins in presence of GABA by liquid scintillation counting analysis
# Gamma-aminobutyric acid receptor subunit alpha-6/beta-3, sequence (P30191 whole entry): as the sequence (P30191 whole entry) above
# Gamma-aminobutyric acid receptor subunit alpha-6/beta-3, sequence (P63079 whole entry): as the sequence (P63079 whole entry) above
# [15] = molecular target: T1, Gamma-aminobutyric acid receptor subunit alpha-6/beta-3 (Rattus norvegicus); assay: as §5
# [16] = molecular target: Gamma-aminobutyric acid receptor subunit alpha-1/beta-3/gamma-2 (Rattus norvegicus) (UniProt P18508+P62813+P63079); assay: Modulation of rat […] GABA-A receptor alpha1beta3gamma2 expressed in HEK293 cells up to 10 uM in presence of GABA by patch-clamp assay relative to control; assay type: cell-based; summary of the method: as §1
# [17] = test system: GABA-A receptor alpha6beta3delta (++); assay: Modulation of rat eGFP-fused GABA-A receptor alpha6beta3delta expressed in HEK293 cells up to 10 uM in presence of GABA by patch-clamp assay relative to control
# [18] = molecular target: Gamma-aminobutyric acid receptor subunit alpha-6/beta-3/delta (Rattus norvegicus, UniProt P18506+P30191+P63079); assay: (§6) Displacement of [3H]EBOB from rat GABA-A receptor alpha6beta3delta expressed in HEK293 cell membranes after 90 mins in presence of GABA by liquid scintillation counting analysis
# Gamma-aminobutyric acid receptor subunit alpha-6/beta-3/delta, sequence (P18506 whole entry): as the sequence (P18506 whole entry) above
# Gamma-aminobutyric acid receptor subunit alpha-6/beta-3/delta, sequence (P30191 whole entry): as the sequence (P30191 whole entry) above
# Gamma-aminobutyric acid receptor subunit alpha-6/beta-3/delta, sequence (P63079 whole entry): as the sequence (P63079 whole entry) above
# [19] = molecular target: Gamma-aminobutyric acid receptor subunit alpha-6/beta-3/delta (Rattus norvegicus) (UniProt P18506+P30191+P63079); assay: as §6
# [20] = organism: Rattus norvegicus; assay: Selectivity ratio of IC50 for rat GABA-A receptor alpha6beta2 expressed in HEK293 cells to IC50 for rat GABA-A receptor alpha6beta2delta expressed in HEK293 cells; assay type: cell-based
# [21] = molecular target: T2, Gamma-aminobutyric acid receptor subunit alpha-6/beta-3/gamma-2; assay: Modulation of rat […] GABA-A receptor alpha6beta3gamma2 expressed in HEK293 cells in presence of GABA by patch-clamp assay; assay type: cell-based; summary of the method: as §1
# [22] = molecular target: GABA A receptor alpha-6/beta-2/gamma-2 (Rattus norvegicus, UniProt P18508+P30191+P63138); assay: Displacement of [3H]EBOB from rat GABA-A receptor alpha6beta2gamma2 expressed in HEK293 cell membranes after 90 mins by liquid scintillation counting analysis; summary of the method: as §2
# GABA A receptor alpha-6/beta-2/gamma-2, sequence (P18508 whole entry): as the sequence (P18508 whole entry) above
# GABA A receptor alpha-6/beta-2/gamma-2, sequence (P30191 whole entry): as the sequence (P30191 whole entry) above
# GABA A receptor alpha-6/beta-2/gamma-2, sequence (P63138 whole entry): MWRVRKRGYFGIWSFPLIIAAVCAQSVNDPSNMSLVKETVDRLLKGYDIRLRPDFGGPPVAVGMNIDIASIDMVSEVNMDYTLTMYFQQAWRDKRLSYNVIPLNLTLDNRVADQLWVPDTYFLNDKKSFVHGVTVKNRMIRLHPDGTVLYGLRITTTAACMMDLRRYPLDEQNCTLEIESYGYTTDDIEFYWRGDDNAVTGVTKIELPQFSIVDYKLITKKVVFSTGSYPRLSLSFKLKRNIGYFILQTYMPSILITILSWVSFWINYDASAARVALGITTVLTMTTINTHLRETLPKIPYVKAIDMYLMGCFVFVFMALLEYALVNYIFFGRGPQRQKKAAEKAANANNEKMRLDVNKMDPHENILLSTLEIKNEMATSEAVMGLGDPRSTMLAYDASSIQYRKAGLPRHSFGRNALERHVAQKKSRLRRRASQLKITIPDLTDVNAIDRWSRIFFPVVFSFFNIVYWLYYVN
structure (smiles),measurement,setting,value
O=C(Nc1c(-c2cccs2)nc2c(Br)cc(Br)cn12)c1ccc(Cl)cc1,Ratio IC50,[1],7
same,Activity,[2],1140%
same,IC50,[3],510 nM
same,Ratio,[4],1.48
same,Ratio IC50,[5],7
same,Activity,[6],297%
same,IC50,[7],1090 nM
same,Imax,[8],93%
same,Imax,[9],25%
same,EC50,[10],2010 nM
same,Activity,[11],201%
same,Ratio,[12],0.163
same,Imax,[13],82%
same,IC50,[14],960 nM
same,Imax,[15],96%
same,Activity,[16],139%
same,Activity,[17],802%
same,IC50,[18],370 nM
same,Imax,[19],88%
same,Ratio IC50,[20],4
same,EC50,[21],870 nM
same,IC50,[22],1130 nM
